Measured values reported in ChEMBL document CHEMBL1136094, “Novel, potent and selective cyclin D1/CDK4 inhibitors: indolo[6,7-a]pyrrolo[3,4-c]carbazoles” (Bioorg Med Chem Lett, 2003).
≈ marks a conversion by molar mass, not a printed value.

Assays:
[1] = biological target: Dual specificity mitogen-activated protein kinase kinase 6 (Homo sapiens) (UniProt P52564); experiment: Inhibition of mitogen-activated protein kinase kinase 6 at 500 nM; parameters: scale not given: the % may be the effect or the level left
Procedure, shortened: (§1)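 Panel of 39 kinases, each tested at 100 and 500 nM inhibitor. […] Activity is expressed as % of control and is the mean of duplicate assays.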

[2] = biological target: RAF proto-oncogene serine/threonine-protein kinase (Homo sapiens) (UniProt P04049); experiment: Inhibition of RAF proto-oncogene serine/threonine-protein kinase at 500 nM; parameters: scale not given: the % may be the effect or the level left; procedure, shortened: as §1
[3] = Percent control against SKG at compound concentration of 500 nM; procedure, shortened: as §1
[4] = biological target: Casein kinase I (Homo sapiens) (UniProt Q9HCP0+P78368+P48730+P49674+P48729); experiment: Inhibition of CK1 kinase at 100 nM; type: protein assay; parameters: scale not given: the % may be the effect or the level left
Procedure, shortened: (§2)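 Panel profiling of isolated kinases with inhibitor at 100 nM and 500 nM. […] Remaining kinase activity is expressed as % of control and is the mean of duplicate assays.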

[5] = biological target: TGF-beta receptor type-2 (Homo sapiens, UniProt P37173); experiment: Inhibition of TGF-beta type II receptor
[6] = biological target: MAP kinase-activated protein kinase 2 (Homo sapiens) (UniProt P49137); experiment: Inhibition of mitogen-activated protein kinase-activated protein kinase 2 at 100 nM; parameters: scale not given: the % may be the effect or the level left; procedure, shortened: as §1
[7] = biological target: Dual specificity mitogen-activated protein kinase kinase 1 (Homo sapiens) (UniProt Q02750); experiment: Inhibition of Mitogen activated protein kinase kinase kinase 1 at 100 nM; parameters: scale not given: the % may be the effect or the level left
[8] = biological target: Mitogen-activated protein kinase 10 (Homo sapiens) (UniProt P53779); experiment: Inhibition of c-Jun N-terminal kinase 3 at 500 nM; parameters: scale not given: the % may be the effect or the level left; procedure, shortened: as §1
[9] = biological target: Tyrosine-protein kinase ZAP-70 (Homo sapiens) (UniProt P43403); experiment: Inhibition of Zeta-chain (TCR) associated protein kinase 70 kDa (ZAP70) at 100 nM; parameters: scale not given: the % may be the effect or the level left; procedure, shortened: as §1
[10] = biological target: Tyrosine-protein kinase Lck (Homo sapiens) (UniProt P06239); experiment: Inhibition of p56 Lck tyrosine kinase at 500 nM; parameters: scale not given: the % may be the effect or the level left; procedure, shortened: as §1
[11] = biological target: Dual specificity mitogen-activated protein kinase kinase 7 (Homo sapiens) (UniProt O14733); experiment: Inhibition of MKK7-beta kinase at 100 nM; parameters: scale not given: the % may be the effect or the level left; procedure, shortened: as §2
[12] = biological target: Mitogen-activated protein kinase 12 (Homo sapiens) (UniProt P53778); experiment: Inhibition of Stress activated protein kinase 3 at 100 nM; parameters: scale not given: the % may be the effect or the level left; procedure, shortened: as §1
[13] = biological target: Ribosomal protein S6 kinase alpha-5 (Homo sapiens) (UniProt O75582); experiment: Inhibition of MSK-1 kinase at 500 nM; parameters: scale not given: the % may be the effect or the level left; procedure, shortened: as §2
[14] = biological target: T1, Ribosomal protein S6 kinase (P70S6K) (Homo sapiens) (UniProt Q9UBS0+P23443); experiment: Inhibition of Ribosomal protein S6 kinase (p70S6K) at 100 nM; type: protein-complex assay; parameters: scale not given: the % may be the effect or the level left; procedure, shortened: as §1
[15] = biological target: Serine/threonine-protein kinase Chk1 (Homo sapiens) (UniProt O14757); experiment: Inhibition of Serine/threonine-protein kinase Chk1 at 100 nM; parameters: scale not given: the % may be the effect or the level left; procedure, shortened: as §1
[16] = Inhibition of AMP-activated Protein Kinase at 500 nM; parameters: scale not given: the % may be the effect or the level left; procedure, shortened: as §2
[17] = biological target: Cyclin-dependent kinase 2/cyclin A (Homo sapiens) (UniProt P24941+P20248+P78396); experiment: Inhibition of Cyclin A-cyclin-dependent kinase 2 at 500 nM; type: protein-complex assay; parameters: scale not given: the % may be the effect or the level left; procedure, shortened: as §2
[18] = biological target: Cyclin-dependent kinase 4/cyclin D1 (Homo sapiens, UniProt P11802); experiment: Inhibitory activity against Cyclin D1-cyclin-dependent kinase 4 in enzymatic assay by measuring phosphorylation of Rb21; type: protein-complex assay
[19] = biological target: cAMP-dependent protein kinase (PKA) (Homo sapiens, UniProt P22694+P17612+P22612); experiment: Inhibitory activity against Protein kinase A (Histone); type: protein assay
[20] = biological target: Tyrosine-protein kinase Blk (Homo sapiens) (UniProt P51451); experiment: Inhibition of B lymphoid tyrosine kinase at 100 nM; parameters: scale not given: the % may be the effect or the level left; procedure, shortened: as §2
[21] = biological target: Dual specificity mitogen-activated protein kinase kinase 4 (Homo sapiens) (UniProt P45985); experiment: Inhibition of mitogen-activated protein kinase kinase 4 at 100 nM; parameters: scale not given: the % may be the effect or the level left; procedure, shortened: as §1
[22] = biological target: Cyclin-dependent kinase 4 (Homo sapiens) (UniProt P11802); experiment: Inhibition of Rb phosphorylation at the CDK4 specific Ser780 residue (3 fold increase over control) after 24 hr incubation in HCT116 cells; type: functional, cell-based; conditions: HCT-116, concentration not given here
[23] = Inhibition of AMP-activated Protein Kinase at 100 nM; parameters: scale not given: the % may be the effect or the level left; procedure, shortened: as §2
[24] = biological target: Mitogen-activated protein kinase kinase kinase 20 (Homo sapiens, UniProt Q9NYL2); experiment: Inhibition of MLK-7 kinase
[25] = biological target: Protein kinase C beta type (Homo sapiens) (UniProt P05771); experiment: Inhibition of Protein kinase C beta 2 at 100 nM; parameters: scale not given: the % may be the effect or the level left; procedure, shortened: as §2
[26] = biological target: RAC-alpha serine/threonine-protein kinase (Homo sapiens, UniProt P31749); experiment: Inhibition of Protein kinase B, Akt-1
[27] = biological target: Inhibitor of nuclear factor kappa-B kinase subunit beta (Homo sapiens) (UniProt O14920); experiment: Inhibition of I-kappa-B-kinase beta at 500 nM; parameters: scale not given: the % may be the effect or the level left; procedure, shortened: as §2
[28] = biological target: Serine/threonine-protein kinase N2 (Homo sapiens) (UniProt Q16513); experiment: Inhibition of PRK2 at 500 nM; parameters: scale not given: the % may be the effect or the level left; procedure, shortened: as §2
[29] = biological target: Serine/threonine-protein kinase Chk2 (Homo sapiens) (UniProt O96017); experiment: Inhibition of Serine/threonine-protein kinase Chk2 at 500 nM; parameters: scale not given: the % may be the effect or the level left; procedure, shortened: as §1
[30] = biological target: Serine/threonine-protein kinase Sgk1 (Homo sapiens) (UniProt O00141); experiment: Inhibition of Serum/glucocorticoid regulated kinase at 500 nM; parameters: scale not given: the % may be the effect or the level left; procedure, shortened: as §1
[31] = biological target: Mitogen-activated protein kinase 1 (Homo sapiens) (UniProt P28482); experiment: Inhibition of Mitogen-activated protein kinase 2 at 500 nM; parameters: scale not given: the % may be the effect or the level left; procedure, shortened: as §2
[32] = biological target: Mitogen-activated protein kinase 12 (Homo sapiens) (UniProt P53778); experiment: Inhibition of Stress activated protein kinase 3 at 500 nM; parameters: scale not given: the % may be the effect or the level left; procedure, shortened: as §1
[33] = biological target: CDK3/cyclin E (Homo sapiens) (UniProt P24864+O96020+Q00526); experiment: Inhibition of Cyclin E-cyclin-dependent kinase 3 at 100 nM; type: protein-complex assay; parameters: scale not given: the % may be the effect or the level left; procedure, shortened: as §2
[34] = biological target: Serine/threonine-protein kinase Chk1 (Homo sapiens) (UniProt O14757); experiment: Inhibition of Serine/threonine-protein kinase Chk1 at 500 nM; parameters: scale not given: the % may be the effect or the level left; procedure, shortened: as §1
[35] = biological target: Protein kinase C gamma type (Homo sapiens) (UniProt P05129); experiment: Inhibition of Protein kinase C gamma at 100 nM; parameters: scale not given: the % may be the effect or the level left; procedure, shortened: as §2
[36] = biological target: Ribosomal protein S6 kinase alpha-5 (Homo sapiens) (UniProt O75582); experiment: Inhibition of MSK-1 kinase at 100 nM; parameters: scale not given: the % may be the effect or the level left; procedure, shortened: as §2
[37] = system: HCT-116; experiment: In vitro antiproliferative activity against human carcinoma cell line HCT116 (colon); type: functional, cell-based
[38] = biological target: Dual specificity mitogen-activated protein kinase kinase 4 (Homo sapiens) (UniProt P45985); experiment: Inhibition of mitogen-activated protein kinase kinase 4 at 500 nM; parameters: scale not given: the % may be the effect or the level left; procedure, shortened: as §1
[39] = biological target: 3-phosphoinositide-dependent protein kinase 1 (Homo sapiens) (UniProt O15530); experiment: Inhibition of PDK1 kinase at 500 nM; parameters: scale not given: the % may be the effect or the level left; procedure, shortened: as §2
[40] = biological target: Tyrosine-protein kinase Lck (Homo sapiens) (UniProt P06239); experiment: Inhibition of p56 Lck tyrosine kinase at 100 nM; parameters: scale not given: the % may be the effect or the level left; procedure, shortened: as §1
[41] = biological target: MAP kinase-activated protein kinase 2 (Homo sapiens) (UniProt P49137); experiment: Inhibition of mitogen-activated protein kinase-activated protein kinase 2 at 500 nM; parameters: scale not given: the % may be the effect or the level left; procedure, shortened: as §1
[42] = Aqueous solubility (in situ) in D5W after 1 week was determined; type: physicochemical; conditions: D5W
[43] = biological target: Tyrosine-protein kinase Blk (Homo sapiens) (UniProt P51451); experiment: Inhibition of B lymphoid tyrosine kinase at 500 nM; parameters: scale not given: the % may be the effect or the level left; procedure, shortened: as §2
[44] = biological target: Mitogen-activated protein kinase 10 (Homo sapiens) (UniProt P53779); experiment: Inhibition of c-Jun N-terminal kinase 3 at 100 nM; parameters: scale not given: the % may be the effect or the level left; procedure, shortened: as §1
[45] = biological target: T1, Ribosomal protein S6 kinase (P70S6K) (Homo sapiens); experiment: Inhibition of Ribosomal protein S6 kinase (p70S6K) at 500 nM; type: protein-complex assay; parameters: scale not given: the % may be the effect or the level left; procedure, shortened: as §1
[46] = biological target: Mitogen-activated protein kinase 1 (Homo sapiens) (UniProt P28482); experiment: Inhibition of Mitogen-activated protein kinase 2 at 100 nM; parameters: scale not given: the % may be the effect or the level left; procedure, shortened: as §2

Chain of Ribosomal protein S6 kinase alpha-5 (Homo sapiens) (O75582 whole entry, looked up): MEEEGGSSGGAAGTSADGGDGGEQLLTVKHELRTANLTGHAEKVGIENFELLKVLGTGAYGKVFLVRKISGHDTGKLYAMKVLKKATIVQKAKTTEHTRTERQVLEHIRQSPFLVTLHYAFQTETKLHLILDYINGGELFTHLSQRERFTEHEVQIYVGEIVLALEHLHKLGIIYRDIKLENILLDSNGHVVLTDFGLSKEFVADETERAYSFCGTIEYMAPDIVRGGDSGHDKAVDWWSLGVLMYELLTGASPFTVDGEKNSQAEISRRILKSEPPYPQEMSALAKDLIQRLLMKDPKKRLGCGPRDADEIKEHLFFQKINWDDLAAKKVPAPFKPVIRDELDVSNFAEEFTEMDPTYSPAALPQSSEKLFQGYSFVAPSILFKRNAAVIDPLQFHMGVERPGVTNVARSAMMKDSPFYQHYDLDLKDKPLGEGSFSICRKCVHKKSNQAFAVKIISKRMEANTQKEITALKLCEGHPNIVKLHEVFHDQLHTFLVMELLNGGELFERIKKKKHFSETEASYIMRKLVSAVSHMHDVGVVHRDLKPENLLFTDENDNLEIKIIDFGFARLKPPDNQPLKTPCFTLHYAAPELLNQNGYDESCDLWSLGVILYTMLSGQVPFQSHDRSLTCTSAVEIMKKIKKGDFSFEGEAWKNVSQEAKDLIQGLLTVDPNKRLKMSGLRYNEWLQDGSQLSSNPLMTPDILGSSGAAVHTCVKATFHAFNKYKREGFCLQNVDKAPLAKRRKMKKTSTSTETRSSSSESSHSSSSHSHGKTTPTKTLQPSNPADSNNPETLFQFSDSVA
Chain of Tyrosine-protein kinase Blk (Homo sapiens) (P51451 2-505 limits assumed): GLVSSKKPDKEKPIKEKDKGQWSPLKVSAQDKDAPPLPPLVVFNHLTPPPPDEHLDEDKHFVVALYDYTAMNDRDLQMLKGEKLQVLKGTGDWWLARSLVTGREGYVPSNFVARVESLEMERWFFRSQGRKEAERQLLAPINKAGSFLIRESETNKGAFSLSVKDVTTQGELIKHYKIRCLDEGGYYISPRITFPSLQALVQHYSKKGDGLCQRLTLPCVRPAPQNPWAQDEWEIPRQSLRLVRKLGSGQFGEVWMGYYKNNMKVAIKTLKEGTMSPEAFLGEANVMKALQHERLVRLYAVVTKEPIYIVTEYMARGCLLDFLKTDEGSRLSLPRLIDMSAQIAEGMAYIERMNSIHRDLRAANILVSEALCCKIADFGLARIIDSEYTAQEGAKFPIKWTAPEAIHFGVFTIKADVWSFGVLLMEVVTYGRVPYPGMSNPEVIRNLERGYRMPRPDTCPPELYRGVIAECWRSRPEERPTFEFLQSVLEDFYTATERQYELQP
Chain of Serine/threonine-protein kinase Chk1 (Homo sapiens) (O14757 whole entry): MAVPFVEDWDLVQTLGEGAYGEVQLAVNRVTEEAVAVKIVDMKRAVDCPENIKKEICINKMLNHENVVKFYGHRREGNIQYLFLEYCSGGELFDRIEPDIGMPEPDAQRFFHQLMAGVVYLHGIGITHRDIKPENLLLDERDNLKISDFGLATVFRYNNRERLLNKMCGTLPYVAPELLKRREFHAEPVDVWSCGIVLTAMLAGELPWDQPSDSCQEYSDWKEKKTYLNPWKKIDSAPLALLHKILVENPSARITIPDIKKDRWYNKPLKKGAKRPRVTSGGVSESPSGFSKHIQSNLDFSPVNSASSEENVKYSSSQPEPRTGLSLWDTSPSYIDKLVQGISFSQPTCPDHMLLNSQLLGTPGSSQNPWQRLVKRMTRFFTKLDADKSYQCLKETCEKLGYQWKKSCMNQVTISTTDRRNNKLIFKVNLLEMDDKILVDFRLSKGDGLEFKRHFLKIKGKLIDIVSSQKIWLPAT
Chain of Dual specificity mitogen-activated protein kinase kinase 4 (Homo sapiens) (P45985 whole entry): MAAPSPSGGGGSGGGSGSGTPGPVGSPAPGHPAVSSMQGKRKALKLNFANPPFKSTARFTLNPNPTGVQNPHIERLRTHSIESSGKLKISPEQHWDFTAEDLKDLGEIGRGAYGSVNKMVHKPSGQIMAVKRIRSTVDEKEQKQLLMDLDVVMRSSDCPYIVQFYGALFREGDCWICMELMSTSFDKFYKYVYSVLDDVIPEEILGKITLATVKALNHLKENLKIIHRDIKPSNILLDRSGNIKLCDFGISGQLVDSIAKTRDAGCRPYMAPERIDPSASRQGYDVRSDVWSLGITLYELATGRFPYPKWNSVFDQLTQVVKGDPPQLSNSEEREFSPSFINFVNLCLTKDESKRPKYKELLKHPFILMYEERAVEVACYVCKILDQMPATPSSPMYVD
Chain of Mitogen-activated protein kinase 1 (Homo sapiens) (P28482 whole entry): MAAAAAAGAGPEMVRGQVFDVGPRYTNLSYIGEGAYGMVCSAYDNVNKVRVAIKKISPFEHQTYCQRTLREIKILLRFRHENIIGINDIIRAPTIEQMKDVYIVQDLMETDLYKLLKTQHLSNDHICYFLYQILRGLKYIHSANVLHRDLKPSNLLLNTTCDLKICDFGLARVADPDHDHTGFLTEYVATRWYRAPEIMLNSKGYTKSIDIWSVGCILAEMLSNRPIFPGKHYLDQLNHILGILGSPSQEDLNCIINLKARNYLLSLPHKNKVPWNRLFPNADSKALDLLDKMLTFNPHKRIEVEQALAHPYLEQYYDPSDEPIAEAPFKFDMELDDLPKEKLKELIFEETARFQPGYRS
Chain of Mitogen-activated protein kinase 10 (Homo sapiens) (P53779 whole entry): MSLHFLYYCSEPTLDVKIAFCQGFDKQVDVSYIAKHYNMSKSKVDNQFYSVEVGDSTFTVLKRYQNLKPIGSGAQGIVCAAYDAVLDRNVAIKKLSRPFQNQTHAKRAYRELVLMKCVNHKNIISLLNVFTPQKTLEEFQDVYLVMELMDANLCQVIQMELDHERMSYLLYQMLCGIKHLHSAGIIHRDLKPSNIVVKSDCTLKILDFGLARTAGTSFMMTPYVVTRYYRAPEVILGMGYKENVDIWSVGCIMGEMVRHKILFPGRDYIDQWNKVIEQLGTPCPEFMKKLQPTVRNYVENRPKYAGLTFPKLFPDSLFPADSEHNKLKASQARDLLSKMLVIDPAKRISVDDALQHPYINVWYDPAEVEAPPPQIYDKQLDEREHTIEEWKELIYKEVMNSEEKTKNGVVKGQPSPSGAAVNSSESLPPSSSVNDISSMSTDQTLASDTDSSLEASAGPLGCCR
Chain of MAP kinase-activated protein kinase 2 (Homo sapiens) (P49137 whole entry, looked up): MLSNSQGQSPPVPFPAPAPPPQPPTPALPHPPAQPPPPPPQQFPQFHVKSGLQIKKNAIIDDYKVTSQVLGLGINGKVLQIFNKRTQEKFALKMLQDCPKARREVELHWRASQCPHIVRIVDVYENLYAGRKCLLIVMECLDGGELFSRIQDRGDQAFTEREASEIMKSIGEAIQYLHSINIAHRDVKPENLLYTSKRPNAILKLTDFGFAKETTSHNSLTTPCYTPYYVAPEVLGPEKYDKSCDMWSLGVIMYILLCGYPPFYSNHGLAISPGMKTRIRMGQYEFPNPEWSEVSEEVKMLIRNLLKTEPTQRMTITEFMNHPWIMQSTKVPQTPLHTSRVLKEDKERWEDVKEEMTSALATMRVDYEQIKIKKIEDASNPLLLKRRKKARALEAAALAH
Chain of Tyrosine-protein kinase Lck (Homo sapiens) (P06239 2-509 limits assumed): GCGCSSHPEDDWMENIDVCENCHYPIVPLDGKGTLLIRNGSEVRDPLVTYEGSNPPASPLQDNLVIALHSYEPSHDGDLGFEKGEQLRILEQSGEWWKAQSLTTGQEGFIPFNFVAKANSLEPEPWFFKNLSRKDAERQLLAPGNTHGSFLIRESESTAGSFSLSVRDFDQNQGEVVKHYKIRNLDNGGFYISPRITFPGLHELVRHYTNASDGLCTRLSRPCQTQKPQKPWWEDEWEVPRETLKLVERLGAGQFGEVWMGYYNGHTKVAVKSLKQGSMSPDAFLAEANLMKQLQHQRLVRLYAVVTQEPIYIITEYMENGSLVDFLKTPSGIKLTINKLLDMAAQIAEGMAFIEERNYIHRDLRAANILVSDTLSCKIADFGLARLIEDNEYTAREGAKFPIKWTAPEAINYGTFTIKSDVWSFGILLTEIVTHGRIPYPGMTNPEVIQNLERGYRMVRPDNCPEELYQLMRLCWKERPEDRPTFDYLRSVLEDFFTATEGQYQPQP
Chain of Mitogen-activated protein kinase 12 (Homo sapiens) (P53778 whole entry): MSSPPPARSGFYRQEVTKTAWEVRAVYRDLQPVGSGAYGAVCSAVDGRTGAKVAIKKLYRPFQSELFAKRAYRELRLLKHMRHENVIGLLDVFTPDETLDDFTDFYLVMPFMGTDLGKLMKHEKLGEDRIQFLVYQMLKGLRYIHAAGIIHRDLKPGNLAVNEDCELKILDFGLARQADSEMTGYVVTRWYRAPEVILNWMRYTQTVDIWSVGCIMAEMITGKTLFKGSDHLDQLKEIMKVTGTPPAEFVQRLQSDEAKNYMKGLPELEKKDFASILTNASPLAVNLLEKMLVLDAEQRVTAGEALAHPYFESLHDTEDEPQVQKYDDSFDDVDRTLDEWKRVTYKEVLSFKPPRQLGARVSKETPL
Chain of Dual specificity mitogen-activated protein kinase kinase 1 (Homo sapiens) (Q02750 whole entry): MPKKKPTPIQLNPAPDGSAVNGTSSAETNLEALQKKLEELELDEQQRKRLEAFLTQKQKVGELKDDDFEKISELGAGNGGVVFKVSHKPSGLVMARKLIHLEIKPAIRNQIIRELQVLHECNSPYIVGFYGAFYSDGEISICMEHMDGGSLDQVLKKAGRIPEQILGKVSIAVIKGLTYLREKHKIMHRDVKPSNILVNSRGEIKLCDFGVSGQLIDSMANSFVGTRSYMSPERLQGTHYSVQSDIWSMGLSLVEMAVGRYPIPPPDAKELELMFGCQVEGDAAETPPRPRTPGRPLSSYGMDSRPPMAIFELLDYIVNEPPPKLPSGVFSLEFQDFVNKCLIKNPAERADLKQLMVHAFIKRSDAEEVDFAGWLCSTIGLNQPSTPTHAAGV

Structure (SMILES): Cn1ccc2ccc3c4[nH]c5c(CCCN[C@H]6CC[C@H](O)CC6)cccc5c4c4c(c3c21)C(=O)NC4=O
- Control [1]: 98%
- Control [2]: 107%
- Control [3]: 84%
- Control [4]: 98%
- IC50 [5]: > 20 µM
- Control [6]: 94%
- Control [7]: 95%
- Control [8]: 97%
- Control [9]: 134%
- Control [10]: 60%
- Control [11]: 86%
- Control [12]: 107%
- Control [13]: 90%
- Control [14]: 93%
- Control [15]: 86%
- Control [16]: 95%
- Control [17]: 42%
- IC50 [18]: 0.019 µM
- IC50 [19]: 2.93 µM
- Control [20]: 74%
- Control [21]: 91%
- inhibition [22]: 83%
- Control [23]: 98%
- IC50 [24]: 9.97 µM
- Control [25]: 96%
- IC50 [26]: 5.48 µM
- Control [27]: 106%
- Control [28]: 88%
- Control [29]: 53%
- Control [30]: 84%
- Control [31]: 90%
- Control [32]: 109%
- Control [33]: 89%
- Control [34]: 70%
- Control [35]: 105%
- Control [36]: 92%
- IC50 [37]: 1.05 µM
- Control [38]: 84%
- Control [39]: 65%
- Control [40]: 98%
- Control [41]: 104%
- solubility at 168 h [42]: 8900 µg/mL (≈ 18 mM)
- Control [43]: 14%
- Control [44]: 105%
- Control [45]: 85%
- Control [46]: 103%
